From ChEMBL document CHEMBL1124802 (J Med Chem, 1990)

Experiments:
[1] = Stimulation of Adenylate cyclase from rat striatal membranes; format: cell membranes, Membrane
Method in brief: (§1)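 Rat striatum homogenised in HEPES/EGTA buffer. […] Stopped with SDS, then ZnSO4/Ba(OH)2 precipitation. [32P]cAMP isolated by HPLC with UV-tracked internal standard and counted; percent stimulation calculated from peak areas and radioactivity.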

[2] = Percentage maximum stimulation adenylate cyclase was measured versus DA; method in brief: as §1
D(1A) dopamine receptor = D(1A) dopamine receptor (Rattus norvegicus, UniProt P18901); assay: Displacement of [3H]- #NAME? from binding Dopamine receptor D1 in rat striatum
Sequence of D(1A) dopamine receptor (P18901 whole entry): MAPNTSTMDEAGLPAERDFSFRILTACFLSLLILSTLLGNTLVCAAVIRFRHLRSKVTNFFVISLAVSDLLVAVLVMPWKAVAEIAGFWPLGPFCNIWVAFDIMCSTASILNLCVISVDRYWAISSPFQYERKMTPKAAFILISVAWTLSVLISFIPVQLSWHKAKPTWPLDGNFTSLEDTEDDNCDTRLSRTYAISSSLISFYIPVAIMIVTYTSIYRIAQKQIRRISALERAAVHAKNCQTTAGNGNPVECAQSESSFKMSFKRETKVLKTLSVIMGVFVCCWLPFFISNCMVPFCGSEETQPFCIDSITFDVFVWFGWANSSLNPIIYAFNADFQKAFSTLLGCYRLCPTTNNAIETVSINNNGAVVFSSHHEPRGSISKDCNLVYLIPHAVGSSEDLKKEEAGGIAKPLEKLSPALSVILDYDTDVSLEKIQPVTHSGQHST
Method in brief: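 Rat striatal membranes, homogenised and washed twice by centrifugation in ice-cold 50 mM HEPES with 4 mM MgCl2, pH 7.4, at about 2 mg wet weight/mL. Competition with the tritiated selective D1 antagonist in 1.0 mL of the same buffer, 37 °C for 15 min. Nonspecific binding defined with 1 µM of the unlabelled antagonist. Filtration and scintillation counting; protein measured by Lowry.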

D(2) dopamine receptor = D(2) dopamine receptor (Rattus norvegicus, UniProt P61169); assay: Displacement of [3H]- -spiperone from Dopamine receptor D2 in rat striatum
Sequence of D(2) dopamine receptor (P61169 whole entry): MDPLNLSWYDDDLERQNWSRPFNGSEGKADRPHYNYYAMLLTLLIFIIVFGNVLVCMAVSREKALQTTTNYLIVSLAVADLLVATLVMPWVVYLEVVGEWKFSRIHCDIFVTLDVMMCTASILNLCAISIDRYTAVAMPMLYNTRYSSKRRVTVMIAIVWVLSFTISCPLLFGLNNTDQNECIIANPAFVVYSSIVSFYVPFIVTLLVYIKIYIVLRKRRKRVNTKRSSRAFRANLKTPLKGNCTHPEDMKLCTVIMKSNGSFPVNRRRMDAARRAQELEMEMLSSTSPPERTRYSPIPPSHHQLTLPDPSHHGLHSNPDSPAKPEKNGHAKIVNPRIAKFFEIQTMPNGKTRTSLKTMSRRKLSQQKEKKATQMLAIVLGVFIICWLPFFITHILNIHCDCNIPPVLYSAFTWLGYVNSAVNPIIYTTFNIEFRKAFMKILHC
Method in brief: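 Same rat striatal membrane preparation and buffer (50 mM HEPES, 4 mM MgCl2, pH 7.4). Competition with [3H]spiperone in 1.0 mL at 37 °C for 15 min. Nonspecific binding defined with 1 µM chlorpromazine. Bound ligand collected by glass-fibre filtration and counted by scintillation; protein measured by Lowry.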

| Compound | EC50 [1] [nM] | Max stimulation [2] | IC50 (D(1A) dopamine receptor) [nM] | IC50 (D(2) dopamine receptor) [nM] |
| --- | --- | --- | --- | --- |
| Oc1cc2c(cc1O)[C@@H](c1ccccc1)CNCC2 [(R)-SKF-38393] | 100 | 50 |  |  |
| Oc1cc2c(cc1O)[C@@H]1c3ccccc3CN[C@@H]1CC2 |  | 17 |  |  |
| Oc1cc2c(cc1O)[C@H]1c3ccccc3CN[C@@H]1CC2 [DIHYDREXIDINE] | 70 | 120 |  |  |
| Oc1cc2c(cc1O)[C@H]1CCCN[C@@H]1CC2 | > 10 | 33 | > 5000 | 68 |
| CN1Cc2ccccc2[C@@H]2c3cc(O)c(O)cc3CC[C@H]21 | 1000 | 63 | 91 | 136 |
| CCCN1Cc2ccccc2[C@@H]2c3cc(O)c(O)cc3CC[C@H]21 | > 10 | 32 | 651 | 53 |
| CN1CCc2cc(Cl)c(O)cc2[C@@H](c2ccccc2)C1 |  | 0 |  |  |
| Oc1ccc([C@@H]2CNCc3sccc32)cc1O | 700 | 120 | 120 | 285 |
| Oc1cc2c(cc1O)CC(NCc1ccccc1)CC2 (configuration not stated) |  | 25 | > 5000 | 290 |
| NCCc1ccc(O)c(O)c1 [DOPAMINE] | 5000 | 100 |  |  |
